Assay results taken from ChEMBL document CHEMBL1158173, “Carbodithioic acid esters of fluoxetine, a novel class of dual-function spermicides” (2008).
≈ marks a conversion by molar mass, not a printed value. Calls of active or inactive are those of the source. No cut-off for these calls is given here.

test system: Sporothrix schenckii; experiment: Antifungal activity against Sporothrix schenckii after 48 hrs by broth microdilution technique; format: functional; conditions: not given

Compound	MIC [mg/L]	Activity
CCCCCCCCCc1ccc(OCCOCCOCCOCCOCCOCCOCCOCCOCCO)cc1 [NONOXYNOL 9]	–	inactive
CN(CCC(Oc1ccc(C(F)(F)F)cc1)c1ccccc1)C(=S)SCCCl (stereo not given)	25 (≈ 55.8 µM)	–
CN1CCN(C(=S)SCC(O)CN(C)CCC(Oc2ccc(C(F)(F)F)cc2)c2ccccc2)CC1 (stereo not given)	–	inactive
CN(CCC(Oc1ccc(C(F)(F)F)cc1)c1ccccc1)CC(O)CSC(=S)N1CCCC1 (stereo not given)	–	inactive

Continued, in another order:

MIC [mg/L]	Compound	Activity
6.25 (≈ 12.9 µM)	CCN(CC)CCSC(=S)N(C)CCC(Oc1ccc(C(F)(F)F)cc1)c1ccccc1 (stereo not given)	–
25 (≈ 51.8 µM)	CN(CCC(Oc1ccc(C(F)(F)F)cc1)c1ccccc1)C(=S)SCCN1CCCC1 (stereo not given)	–

test system: Candida albicans; experiment: Antifungal activity against Candida albicans MTCC 1346 after 48 hrs by broth microdilution technique; format: functional; conditions: MTCC 1346, 48 h

MIC [mg/L]	Compound
6.25 (≈ 12.9 µM)	CN(CCC(Oc1ccc(C(F)(F)F)cc1)c1ccccc1)C(=S)SCCN1CCCC1 (stereo not given)

test system: Candida parapsilosis; experiment: (§1) Antifungal activity against Candida parapsilosis ATCC 22019 after 48 hrs by broth microdilution technique; format: functional; conditions: not given

Compound	Activity
CN1CCN(C(=S)SCC(O)CN(C)CCC(Oc2ccc(C(F)(F)F)cc2)c2ccccc2)CC1 (stereo not given)	inactive
CN(CCC(Oc1ccc(C(F)(F)F)cc1)c1ccccc1)CC(O)CSC(=S)N1CCCC1 (stereo not given)	inactive

same assay, conditions: Lodderomyces parapsilosis, ATCC 22019, 48 h

Compound	MIC [mg/L]
CCCCCCCCCc1ccc(OCCOCCOCCOCCOCCOCCOCCOCCOCCO)cc1 [NONOXYNOL 9]	50 (≈ 81.1 µM)
CCN(CC)CCSC(=S)N(C)CCC(Oc1ccc(C(F)(F)F)cc1)c1ccccc1 (stereo not given)	50 (≈ 103 µM)
CN(CCC(Oc1ccc(C(F)(F)F)cc1)c1ccccc1)C(=S)SCCN1CCCC1 (stereo not given)	3.12 (≈ 6.46 µM)
CN(CCC(Oc1ccc(C(F)(F)F)cc1)c1ccccc1)C(=S)SCCCl (stereo not given)	25 (≈ 55.8 µM)

test system: Candida albicans; experiment: Antifungal activity against Candida albicans ATCC 6019 after 48 hrs by broth microdilution technique; format: functional; conditions: ATCC 6019, 48 h

MIC [mg/L]	Compound
6.25 (≈ 12.9 µM)	CN(CCC(Oc1ccc(C(F)(F)F)cc1)c1ccccc1)C(=S)SCCN1CCCC1 (stereo not given)

test system: Candida parapsilosis; experiment: as §1; format: functional; conditions: Lodderomyces parapsilosis, ATCC 22019, 48 h

MIC [mg/L]	Compound
3.12 (≈ 6.47 µM)	CN(CCC(Oc1ccc(C(F)(F)F)cc1)c1ccccc1)C(=S)SCCN1CCCC1 (stereo not given)

test system: Candida albicans; experiment: Antifungal activity against Candida albicans ATCC 66027 after 48 hrs by broth microdilution technique; format: functional; conditions: ATCC 66027, 48 h

MIC [mg/L]	Compound
6.25 (≈ 12.9 µM)	CN(CCC(Oc1ccc(C(F)(F)F)cc1)c1ccccc1)C(=S)SCCN1CCCC1 (stereo not given)

test system: Pichia kudriavzevii; experiment: Antifungal activity against Candida krusei ATCC 6258 after 48 hrs by broth microdilution technique; format: functional; conditions: ATCC 6258, 48 h

MIC [mg/L]	Compound
6.25 (≈ 12.9 µM)	CN(CCC(Oc1ccc(C(F)(F)F)cc1)c1ccccc1)C(=S)SCCN1CCCC1 (stereo not given)

test system: Candida albicans; experiment: Antifungal activity against Candida albicans ATCC 10231 after 48 hrs by broth microdilution technique; format: functional; conditions: ATCC 10231, 48 h

MIC [mg/L]	Compound
6.25 (≈ 12.9 µM)	CN(CCC(Oc1ccc(C(F)(F)F)cc1)c1ccccc1)C(=S)SCCN1CCCC1 (stereo not given)

test system: Candida albicans; experiment: Antifungal activity against Candida albicans MTCC 183 after 48 hrs by broth microdilution technique; format: functional; conditions: MTCC 183, 48 h

MIC [mg/L]	Compound
3.12 (≈ 6.47 µM)	CN(CCC(Oc1ccc(C(F)(F)F)cc1)c1ccccc1)C(=S)SCCN1CCCC1 (stereo not given)

test system: Candida albicans; experiment: Antifungal activity against Candida albicans after 48 hrs by broth microdilution technique; format: functional; conditions: not given

Compound	MIC [mg/L]	Activity
CCCCCCCCCc1ccc(OCCOCCOCCOCCOCCOCCOCCOCCOCCO)cc1 [NONOXYNOL 9]	–	inactive
CN(CCC(Oc1ccc(C(F)(F)F)cc1)c1ccccc1)C(=S)SCCCl (stereo not given)	50 (≈ 112 µM)	–
CN1CCN(C(=S)SCC(O)CN(C)CCC(Oc2ccc(C(F)(F)F)cc2)c2ccccc2)CC1 (stereo not given)	–	inactive
CN(CCC(Oc1ccc(C(F)(F)F)cc1)c1ccccc1)CC(O)CSC(=S)N1CCCC1 (stereo not given)	–	inactive

Further lines, with some results ahead:

MIC [mg/L]	Compound	Activity
50 (≈ 103 µM)	CCN(CC)CCSC(=S)N(C)CCC(Oc1ccc(C(F)(F)F)cc1)c1ccccc1 (stereo not given)	–
6.25 (≈ 12.9 µM)	CN(CCC(Oc1ccc(C(F)(F)F)cc1)c1ccccc1)C(=S)SCCN1CCCC1 (stereo not given)	–

test system: Candida albicans; experiment: Antifungal activity against Candida albicans ATCC 10453 after 48 hrs by broth microdilution technique; format: functional; conditions: ATCC 10453, 48 h

MIC [mg/L]	Compound
6.25 (≈ 12.9 µM)	CN(CCC(Oc1ccc(C(F)(F)F)cc1)c1ccccc1)C(=S)SCCN1CCCC1 (stereo not given)

test system: not listed separately; experiment: (§2) Spermicidal activity in liquefied human semen assessed as drug level required to kill 100% sperm in 20 seconds; format: functional; conditions: not given

Compound	MEC [%]
CCCCCCCCCc1ccc(OCCOCCOCCOCCOCCOCCOCCOCCOCCO)cc1 [NONOXYNOL 9]	0.05
CCN(CC)CCSC(=S)N(C)CCC(Oc1ccc(C(F)(F)F)cc1)c1ccccc1 (stereo not given)	1
CN(CCC(Oc1ccc(C(F)(F)F)cc1)c1ccccc1)C(=S)SCCN1CCCC1 (stereo not given)	0.05
CN(CCC(Oc1ccc(C(F)(F)F)cc1)c1ccccc1)C(=S)SCCCl (stereo not given)	1
CN1CCN(C(=S)SCC(O)CN(C)CCC(Oc2ccc(C(F)(F)F)cc2)c2ccccc2)CC1 (stereo not given)	1

test system: Sperm; experiment: as §2; format: functional; conditions: not given

Compound	Activity
CN(CCC(Oc1ccc(C(F)(F)F)cc1)c1ccccc1)CC(O)CSC(=S)N1CCCC1 (stereo not given)	inactive

test system: Trichomonas vaginalis; experiment: Antitrichomonas activity against Trichomonas vaginalis after 48 hrs by trypan blue staining; format: functional; conditions: not given
Outline: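 Trichomonas vaginalis was grown in TYM medium and used in log phase, one day after routine subculture. Compounds in DMSO stock were serially diluted in TYM medium, with DMSO/TYM as vehicle control. Wells received 5 × 10³ trophozoites and were incubated anaerobically at 37 °C. Viability was scored daily by trypan blue and cell counts, and MIC was read at 48 h. Finer dilutions were then retested, and the final MIC was taken from a concentration versus viable-trophozoite-number curve.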

Compound	MIC [mg/L]
CCCCCCCCCc1ccc(OCCOCCOCCOCCOCCOCCOCCOCCOCCO)cc1 [NONOXYNOL 9]	23 (≈ 37.3 µM)
CN(CCC(Oc1ccc(C(F)(F)F)cc1)c1ccccc1)C(=S)SCCCl (stereo not given)	> 200

Second part, the compound after the results:

MIC [mg/L]	Compound
24 (≈ 49.5 µM)	CCN(CC)CCSC(=S)N(C)CCC(Oc1ccc(C(F)(F)F)cc1)c1ccccc1 (stereo not given)
14 (≈ 29 µM)	CN(CCC(Oc1ccc(C(F)(F)F)cc1)c1ccccc1)C(=S)SCCN1CCCC1 (stereo not given)
6.68 (≈ 12.3 µM)	CN1CCN(C(=S)SCC(O)CN(C)CCC(Oc2ccc(C(F)(F)F)cc2)c2ccccc2)CC1 (stereo not given)

test system: Trichophyton mentagrophytes; experiment: Antifungal activity against Trichophyton mentagrophytes after 48 hrs by broth microdilution technique; format: functional; conditions: not given

Compound	MIC [mg/L]	Activity
CCCCCCCCCc1ccc(OCCOCCOCCOCCOCCOCCOCCOCCOCCO)cc1 [NONOXYNOL 9]	–	inactive
CN(CCC(Oc1ccc(C(F)(F)F)cc1)c1ccccc1)C(=S)SCCCl (stereo not given)	12.5 (≈ 27.9 µM)	–
CN(CCC(Oc1ccc(C(F)(F)F)cc1)c1ccccc1)CC(O)CSC(=S)N1CCCC1 (stereo not given)	–	inactive

More lines, main results first:

MIC [mg/L]	Compound	Activity
12.5 (≈ 25.8 µM)	CCN(CC)CCSC(=S)N(C)CCC(Oc1ccc(C(F)(F)F)cc1)c1ccccc1 (stereo not given)	–
12.5 (≈ 25.9 µM)	CN(CCC(Oc1ccc(C(F)(F)F)cc1)c1ccccc1)C(=S)SCCN1CCCC1 (stereo not given)	–
25 (≈ 46.2 µM)	CN1CCN(C(=S)SCC(O)CN(C)CCC(Oc2ccc(C(F)(F)F)cc2)c2ccccc2)CC1 (stereo not given)	–

test system: Cryptococcus neoformans; experiment: Antifungal activity against Cryptococcus neoformans after 48 hrs by broth microdilution technique; format: functional; conditions: not given

Compound	MIC [mg/L]	Activity
CCCCCCCCCc1ccc(OCCOCCOCCOCCOCCOCCOCCOCCOCCO)cc1 [NONOXYNOL 9]	–	inactive
CN(CCC(Oc1ccc(C(F)(F)F)cc1)c1ccccc1)C(=S)SCCCl (stereo not given)	50 (≈ 112 µM)	–
CN(CCC(Oc1ccc(C(F)(F)F)cc1)c1ccccc1)CC(O)CSC(=S)N1CCCC1 (stereo not given)	–	inactive

Now from value to compound, other results behind:

MIC [mg/L]	Compound	Activity
50 (≈ 103 µM)	CCN(CC)CCSC(=S)N(C)CCC(Oc1ccc(C(F)(F)F)cc1)c1ccccc1 (stereo not given)	–
3.12 (≈ 6.46 µM)	CN(CCC(Oc1ccc(C(F)(F)F)cc1)c1ccccc1)C(=S)SCCN1CCCC1 (stereo not given)	–
12.5 (≈ 23.1 µM)	CN1CCN(C(=S)SCC(O)CN(C)CCC(Oc2ccc(C(F)(F)F)cc2)c2ccccc2)CC1 (stereo not given)	–

test system: Aspergillus fumigatus; experiment: Antifungal activity against Aspergillus fumigatus after 48 hrs by broth microdilution technique; format: functional; conditions: not given

Compound	MIC [mg/L]	Activity
CCCCCCCCCc1ccc(OCCOCCOCCOCCOCCOCCOCCOCCOCCO)cc1 [NONOXYNOL 9]	–	inactive
CN(CCC(Oc1ccc(C(F)(F)F)cc1)c1ccccc1)C(=S)SCCCl (stereo not given)	50 (≈ 112 µM)	–
CN1CCN(C(=S)SCC(O)CN(C)CCC(Oc2ccc(C(F)(F)F)cc2)c2ccccc2)CC1 (stereo not given)	–	inactive
CN(CCC(Oc1ccc(C(F)(F)F)cc1)c1ccccc1)CC(O)CSC(=S)N1CCCC1 (stereo not given)	–	inactive

Further lines, with some results ahead:

MIC [mg/L]	Compound	Activity
6.25 (≈ 12.9 µM)	CCN(CC)CCSC(=S)N(C)CCC(Oc1ccc(C(F)(F)F)cc1)c1ccccc1 (stereo not given)	–
12.5 (≈ 25.9 µM)	CN(CCC(Oc1ccc(C(F)(F)F)cc1)c1ccccc1)C(=S)SCCN1CCCC1 (stereo not given)	–
